Experimental data published in ChEMBL document CHEMBL4725305, “Optimizing the aryl-triazole of cjoc42 for enhanced gankyrin binding and anti-cancer activity” (Bioorg Med Chem Lett, 2020).
Activity calls are given as the source filed them. No cut-off for these calls is given here.

Legend:
[1] = target: T1, 26S proteasome non-ATPase regulatory subunit 10 (Homo sapiens) (UniProt O75832); test: Binding affinity to gankyrin (unknown origin) assessed as increase in melting temperature at 300 uM by thermal shift assay
T1 sequence (whole entry): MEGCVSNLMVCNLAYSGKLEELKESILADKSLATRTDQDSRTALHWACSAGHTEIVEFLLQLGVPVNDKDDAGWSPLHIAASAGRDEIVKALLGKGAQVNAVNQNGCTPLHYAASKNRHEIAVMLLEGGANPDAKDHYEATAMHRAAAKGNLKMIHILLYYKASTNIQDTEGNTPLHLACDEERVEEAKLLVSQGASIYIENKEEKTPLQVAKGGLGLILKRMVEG
Method in brief: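 Gankyrin (20 μM) incubated with test compound at 300 μM in protein thermal shift assay; denaturation temperature (T_m) measured and ΔT_m taken relative to protein without ligand. Vehicle control 5% DMSO; cjoc42 at 300 μM as reference control. Each compound tested in triplicate.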

[2] = test system: A549; test: Cytotoxicity against human A549 cells assessed as reduction in cell viability incubated for 48 hrs by MTT assay; type: functional, cell-based; details: A549, 48 h
Method in brief: (§1)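 A549 and MDA-MB-231 cells incubated 24 h before drug addition, then exposed to compound for 48 h at 37 °C, 5% CO2; proliferation read by MTT assay and IC50 derived; tested up to 100 μM.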

[3] = test system: MDA-MB-231; test: Cytotoxicity against human MDA-MB-231 cells assessed as reduction in cell viability incubated for 48 hrs by MTT assay; type: functional, cell-based; details: MDA-MB-231, 48 h; method in brief: as §1
[4] = test system: Hep3B; test: Cytotoxicity against human Hep3B cells assessed as reduction in cell viability incubated for 72 hrs by MTT assay
[5] = test system: HepG2; test: Cytotoxicity against human HepG2 cells assessed as reduction in cell viability incubated for 72 hrs by MTT assay; type: functional, cell-based; details: HepG2, 72 h
Method in brief: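 Hep3B and HepG2 cells incubated 24 h before drug addition, then exposed to compound for 72 h at 37 °C, 5% CO2; proliferation read by MTT assay and IC50 derived; tested up to 100 μM.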

[6] = target: T1, 26S proteasome non-ATPase regulatory subunit 10 (Homo sapiens); test: Potency index, ratio of change in melting temperature of Cjoc42 to change in melting temperature of compound for binding affinity to gankyrin (unknown origin) assessed as increase in melting temperature at 300 uM by thermal shift assay
Method in brief: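 Gankyrin (20 μM) with compound at 300 μM in thermal shift assay, run in triplicate; ΔT_m of each compound compared with that of cjoc42 (300 μM) tested in parallel as positive control; 5% DMSO vehicle.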

| SMILES | Activity [1] | further results |
| --- | --- | --- |
| COc1ccc(-n2cc(CCCOS(=O)(=O)c3ccc(I)cc3)nn2)cc1 | inactive |  |
| COC(=O)c1ccc(-n2cc(CCCOS(=O)(=O)c3ccc(C)cc3)nn2)cc1 |  | IC50 [2]: > 100 µM; IC50 [3]: > 100 µM; IC50 [4]: > 100 µM; IC50 [5]: > 100 µM |
| Cc1ccc(S(=O)(=O)OCCCc2cn(-c3ccccc3C)nn2)cc1 | Active |  |
| Cc1ccc(S(=O)(=O)OCCCc2cn(-c3cccc(C#N)c3)nn2)cc1 | Active | IC50 [2]: > 100 µM; IC50 [3]: > 100 µM; IC50 [4]: 44.9 µM; Ratio [6]: 6; IC50 [5]: > 100 µM |
| COC(=O)c1ccc(-n2cc(CCCOS(=O)(=O)c3ccc(-c4ccccc4)cc3)nn2)cc1 |  | IC50 [4]: 26 µM |
| Cc1ccc(S(=O)(=O)OCCCc2cn(-c3cccnc3)nn2)cc1 | inactive |  |
| COc1ccc(-n2cc(CCCOS(=O)(=O)c3ccc(-c4ccccc4)cc3)nn2)cc1 | inactive |  |
| N#Cc1cccc(-n2cc(CCCOS(=O)(=O)c3ccc(-c4ccccc4)cc3)nn2)c1 | inactive |  |
| Cc1ccc(S(=O)(=O)OCCCc2cn(-c3ccccc3-c3ccccc3)nn2)cc1 | Active |  |
| Cc1ccc(S(=O)(=O)OCCCc2cn(-c3ccccn3)nn2)cc1 | inactive |  |
| Cc1ccc(S(=O)(=O)OCCCc2cn(-c3ccc(-c4ccccc4)cc3)nn2)cc1 | inactive |  |
| N#Cc1cccc(-n2cc(CCCOS(=O)(=O)c3ccc(I)cc3)nn2)c1 | inactive |  |
| Cc1ccc(S(=O)(=O)OCCCc2cn(-c3ccncc3)nn2)cc1 | inactive |  |
| COc1ccccc1-n1cc(CCCOS(=O)(=O)c2ccc(C)cc2)nn1 | Active |  |
| Cc1ccc(S(=O)(=O)OCCCc2cn(-c3cccc(Br)c3)nn2)cc1 | Active |  |
| CCc1ccccc1-n1cc(CCCOS(=O)(=O)c2ccc(C)cc2)nn1 | inactive |  |
| Cc1ccc(S(=O)(=O)OCCCc2cn(-c3cccc(C(F)(F)F)c3)nn2)cc1 | Active |  |
| Cc1ccc(S(=O)(=O)OCCCc2cn(-c3ccccc3C#N)nn2)cc1 | inactive |  |
| COc1cccc(-n2cc(CCCOS(=O)(=O)c3ccc(C)cc3)nn2)c1 | Active |  |
| Cc1ccc(S(=O)(=O)OCCCc2cn(-c3ccccc3F)nn2)cc1 | inactive |  |
| Cc1ccc(S(=O)(=O)OCCCc2cn(-c3nccs3)nn2)cc1 | inactive |  |
| COC(=O)c1ccccc1-n1cc(CCCOS(=O)(=O)c2ccc(C)cc2)nn1 | inactive |  |
| Cc1ccc(S(=O)(=O)OCCCc2cn(-c3ccccc3C(F)(F)F)nn2)cc1 | Active |  |

Continued, in another order:

| Activity [1] | SMILES | further results |
| --- | --- | --- |
| Active | Cc1ccc(S(=O)(=O)OCCCc2cn(-c3cccc(F)c3)nn2)cc1 | IC50 [2]: > 100 µM; IC50 [3]: > 100 µM; IC50 [4]: 82.1 µM; Ratio [6]: 5; IC50 [5]: 61.8 µM |
| Active | Cc1ccc(S(=O)(=O)OCCCc2cn(-c3ccc(Br)cc3)nn2)cc1 |  |
| inactive | Cc1ccc(S(=O)(=O)OCCCc2cn(-c3ccc(I)cc3)nn2)cc1 |  |
| Active | Cc1ccc(S(=O)(=O)OCCCc2cn(-c3ccc(C(F)(F)F)cc3)nn2)cc1 | IC50 [2]: > 100 µM; IC50 [3]: > 100 µM; IC50 [4]: 42.7 µM; IC50 [5]: 42.6 µM |
| inactive | CCc1ccc(-n2cc(CCCOS(=O)(=O)c3ccc(C)cc3)nn2)cc1 |  |
| Active | COc1ccc(-n2cc(CCCOS(=O)(=O)c3ccc(C)cc3)nn2)cc1 | IC50 [2]: 74.6 µM; IC50 [3]: 72.8 µM; IC50 [4]: > 100 µM; IC50 [5]: > 100 µM |
| Active | CCc1cccc(-n2cc(CCCOS(=O)(=O)c3ccc(C)cc3)nn2)c1 |  |
| Active | Cc1ccc(S(=O)(=O)OCCCc2cn(-c3ccc(Cl)cc3)nn2)cc1 |  |
| inactive | Cc1ccc(S(=O)(=O)OCCCc2cn(-c3ccc(C#N)cc3)nn2)cc1 |  |
| Active | Cc1ccc(-n2cc(CCCOS(=O)(=O)c3ccc(C)cc3)nn2)cc1 | IC50 [2]: 79.9 µM; IC50 [3]: 36.6 µM; IC50 [4]: > 100 µM; Ratio [6]: 3; IC50 [5]: > 100 µM |
| Active | Cc1ccc(S(=O)(=O)OCCCc2cn(-c3cccc(C)c3)nn2)cc1 |  |
| inactive | Cc1ccc(S(=O)(=O)OCCCc2cn(-c3ccc(C(C)C)cc3)nn2)cc1 |  |
| inactive | Cc1ccc(S(=O)(=O)OCCCc2cn(-c3ccc(F)cc3)nn2)cc1 |  |
